Source: PubChem
TAAR1 antagonist: human TAAR1 antagonists, primary screen, Fluo-8 calcium fluorescence, CHO RD-HGA16 cells; Trace amine-associated receptor 1 (Homo sapiens), Q96RJ0; antagonist; inhibition, % at 3 µM; hit rate 1.5% among 360,000;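 active = inhibition above a per-plate cutoff, the mean inhibition of test compounds on that plate plus 3 SD, cut at about 49% in these data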;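 note: 0% = DMSO plus EC80 beta-PEA response and 100% = DMSO alone without agonist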
Target sequence (Q96RJ0 whole entry, looked up): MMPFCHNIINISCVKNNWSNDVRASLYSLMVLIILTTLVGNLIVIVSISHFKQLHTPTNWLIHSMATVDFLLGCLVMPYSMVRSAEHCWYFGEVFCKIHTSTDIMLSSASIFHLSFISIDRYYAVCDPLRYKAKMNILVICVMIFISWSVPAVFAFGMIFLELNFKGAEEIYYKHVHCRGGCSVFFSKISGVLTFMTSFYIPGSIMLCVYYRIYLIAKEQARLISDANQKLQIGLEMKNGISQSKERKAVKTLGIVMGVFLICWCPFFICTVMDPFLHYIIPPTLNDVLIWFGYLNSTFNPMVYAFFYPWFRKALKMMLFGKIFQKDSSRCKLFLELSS
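System: CHO RD-HGA16 cells bearing hTAAR1. Reagent: EC80 β-phenethylamine stimulus. Schedule: seeding 17-24 h prior, 75-min 37 °C, 30-min RT dye loading. Signal: Fluo-8 intracellular calcium dye fluorescence, real-time kinetic reads. Read-out: % inhibition from peak post-agonist over basal fluorescence ratio. Benchmarks: vehicle wells and EC80 agonist wells. Replicates: n of 1.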
TAAR1 ag: human TAAR1 agonists, primary screen, Fluo-8 calcium fluorescence, CHO RD-HGA16 cells; Trace amine-associated receptor 1 (Homo sapiens), Q96RJ0; hit rate 0.99% among 360,000; AID 624467, 2012; activation, % at 3 µM; vehicle wells 0%, saturating PEA agonist 100%;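 active = activation above the mean activation of all test compounds in the run plus 3 SD, cut at about 38% in these data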
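Test system: RD-HGA16 (CHO) cells co-expressing Gα16 and hTAAR1 | Doses: Single dose, 3 µM | Schedule: 17-24 h seeding, 75 min 37 °C dye, 30 min RT | Evaluation: % activation from peak over basal fluorescence ratio, DMSO-to-PEA scaled | Technique: Kinetic Fluo-8 calcium fluorescence | Benchmarks: Low control DMSO, high control PEA (EC100)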
NS3 helicase inh: inhibitors of HCV NS3 helicase, primary screen, biochemical, Cy5 molecular beacon fluorescence; inhibition, % at 10.9 µM; hit rate 0.56% among 290,000; NS3 helicase DNA unwinding;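 active = inhibition above the mean of all tested compounds plus 3 SD, set per campaign, cut at about 35% in these data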;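 note: 0% = DMSO wells and 100% = thioflavine S control wells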
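Assay system: hepatitis C virus NS3 helicase domain fragment enzyme. Also added: annealed dual-labelled DNA beacon duplex, ATP-started. Timing: 1 h reaction at 25 °C, ATP-initiated. Technique: Cy5 fluorescence at 0 and 60 min, beacon hairpin quenching. Evaluation: % inhibition of unwinding. Replication: one well per compound.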
core dimer inh: inhibitors of HCV core protein dimerization, primary screen, biochemical, TR-FRET, high-throughput. TR-FRET GST/Flag-core106 dimerization, 1536-well. inhibition, % at 5 µM. hit rate 0.33% among 300,000;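 active = inhibition above the mean of all tested compounds plus 3 SD, set per screening campaign, cut at about 45% in these data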
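Material: Tagged HCV core106 pair (GST and Flag) | Amount: GST-core106 13.5 nM, Flag-core106 17 nM | Medium: KF-containing HEPES buffer, pH 7.45, DTT, CHAPS, BSA | Reagent: Eu donor and XL665 acceptor anti-tag antibodies | Schedule: 4 h at 22.5 °C | Technique: Time-resolved FRET, ex 340 nm, em 617 and 671 nm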
rCAG RNA binder: binders of r(CAG) RNA repeats, primary screen, biochemical, fluorescence; r(CAG) RNA repeat, TO-PRO-1 dye displacement fluorescence; inhibition, % at 3 µM; hit rate 1.3% among 370,000; AID 651821, 2012;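 active = inhibition above the plate cutoff, the mean of all test compounds on that plate plus 3 SD, cut at about 35% in these data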;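 note: 0% = DMSO alone and 100% = 100 µM mitoxantrone as full dye displacement; higher means more dye released from RNA so lower well fluorescence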
rCAG binder conf: small molecules binding CAG repeat RNA – biochemical, fluorescence, confirmation; shares compounds with rCAG RNA binder; r(CAG) RNA repeat, TO-PRO-1 dye displacement fluorescence; inhibition, % at 3 µM; hit rate 70% among 4,300; AID 652065, 2013;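 active = inhibition above a per-plate cutoff, the mean inhibition of sample wells plus 3 SD, cut at about 35% in these data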;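 note: loss of TO-PRO-1 fluorescence as compound displaces dye from 1x1 AA loop RNA; 0% = DMSO only wells and 100% = 100 µM mitoxantrone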
DNA CAG counter: displacement of TO-PRO-1 from CAG DNA duplex, counter-screen for rCAG RNA repeat binder project, biochemical, fluorescence, TO-PRO-1 dye, d(CAG) DNA oligo; shares compounds with rCAG RNA binder; d(CAG) DNA oligo TO-PRO-1 dye displacement; inhibition, % at 3 µM; hit rate 94% among 4,300; AID 652068, 2013;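 active = inhibition above its plate's cutoff, the mean test-well inhibition plus 3 SD, cut at about 4.8% in these data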;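 note: 0% = DNA dye mix with DMSO and 100% = 100 µM mitoxantrone; hits displace the dye from DNA and so lower well fluorescence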
dCAG dye DR: inhibitors of DNA CAG/GTC TO-PRO-1 complex, dose response, counter-screen for rCAG RNA repeat binder project, biochemical, fluorescence, TO-PRO-1 dye; hit rate 20% among 250; IC50, µM; AID 686960, 2013; shares compounds with rCAG RNA binder; DNA CAG/GTC duplex TO-PRO-1 dye displacement fluorescence; in the data active = IC50 below about 10 µM
* hit, by the source's call; i = inactive; / = no result shown. Rows were chosen to be rich in hits. Some 3.7% of all compounds tested hit in one or more screens of this group.

SMILES | TAAR1 antagonist | TAAR1 ag | NS3 helicase inh | core dimer inh | rCAG RNA binder | rCAG binder conf | DNA CAG counter | others
O=C(CCC1CCCCC1)Nc1ccc(S(=O)(=O)Nc2nccs2)cc1 | -17 | 7 | -1 | 4 | 53* | 43* | 14*
Cc1ccc2nc(-c3ccc(NC(=O)CSc4nccc(=O)[nH]4)cc3)sc2c1 | 1 | 2 | 17 | -19 | 40* | 71* | 33* | dCAG dye DR=>30
O=C(NN1C(=O)/C(=C/c2ccc(O)c([N+](=O)[O-])c2)SC1=S)c1ccccc1Cl | 9 | 9 | 16 | -14 | 39* | 15 | 5.5*
Cc1ccc(S(=O)(=O)/N=C2/NC(=O)/C(=C/c3ccc(Br)o3)S2)cc1 | -15 | -1 | 26 | 11 | 93* | 83* | 54*
C=CCN1c2ccc(Br)cc2C(=O)CS1(=O)=O | 0 | 8 | / | / | 66* | 10 | 6.3*
CCCSC1=N/C(=C\c2ccc([N+](=O)[O-])o2)C(=O)S1 | -15 | 2 | 25 | / | 40* | 47* | 20* | dCAG dye DR=>30
Cc1ccc2nc(NNC(=O)c3ccc(S(=O)(=O)N4CCc5ccccc5C4)cc3)sc2c1 | 26 | 4 | 0 | 38 | 51* | 60* | 29*
CC(=O)c1ccc(OCc2nnn(CC(=O)NS(=O)(=O)c3ccc(C)cc3)c2-c2ccccc2)cc1 | -6 | 0 | / | / | 62* | 68* | 20*
CN(c1ccccc1)c1ccc(/C=C(/CCC(=O)O)c2nc3ccccc3s2)cc1[N+](=O)[O-] | 7 | 2 | / | / | 77* | 82* | 43*
CN(C)S(=O)(=O)c1ccc(S(=O)(=O)Nc2ccc3c(c2)oc2ccccc23)cc1 | -10 | 10 | -22 | 3 | 49* | 57* | 19*
COC(=O)c1ccccc1S(=O)(=O)N1CCC(C(=O)OCC(=O)NCC(F)(F)F)CC1 | -21 | 1 | 5 | -3 | -5 | / | /
O=C(Nc1ccccc1N1CCN(C(=O)c2ccc(Cl)cc2)CC1)c1cc2ccccc2o1 | 33 | 5 | 0 | 42 | 0 | / | /
Cc1noc(NS(=O)(=O)c2ccc(NC(=O)c3ccc(Cl)c(S(=O)(=O)N(C)c4ccccc4)c3)cc2)c1C | -30 | 1 | / | / | 91* | 84* | 55*
Cc1[nH]n(-c2ccc(Br)cc2)c(=O)c1C=Nc1ccc(S(=O)(=O)Nc2nccs2)cc1 | 15 | 1 | -2 | 14 | 54* | 81* | 47*
Cc1nn(-c2ccccc2)c2c1C(c1ccc([N+](=O)[O-])cc1)C(C#N)=C(N)O2 (stereo not drawn) | -8 | 1 | 2 | -1 | 17 | / | /
S=C1NCN(CCc2ccccc2)CN1Cc1ccccc1 | -32 | 33 | 12 | -2 | -5 | / | /
Cc1ccc(S(=O)(=O)N2[C@@H](c3ccc(C(C)(C)C)cc3)C(C(=O)O)=CC[C@H]2c2ccc3c(c2)OCO3)cc1 | -1 | 4 | / | / | 83* | 82* | 46*
N#CCC[C@@H]1CC[C@]2(CCCN(C(=O)c3ccc4ccccc4n3)C2)O1 | / | / | / | / | 0 | / | /
O=C(O)CC/C(=C\c1cccc(NC(=O)c2ccccc2Cl)c1)c1nc2ccccc2s1 | 50* | 12 | 7 | 12 | 61* | 73* | 27* | dCAG dye DR=i
O=C(OCc1cn(Cc2ccccc2)nn1)N1CCOCC1 | / | / | / | / | 1 | / | /
O=C(CS(=O)(=O)c1ccccc1)Nc1ccc(S(=O)(=O)Nc2ncccn2)cc1 | -11 | 6 | -9 | 2 | -1 | / | /
